Source: PubChem
Cardio protect = cardioprotection against H2O2-induced cell death, primary screen, uHTS, H9c2 cells, ATPLite luminescence. H9c2 cardiomyocytes, H2O2 injury protection, 2 h. protection from H2O2 cell death, % at 20 µM. 0.63% of 360,000 active. AID 588492, 2011;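 active = compounds giving at least 50% protection of heart cells from peroxide-induced death in the single-dose screen, raw or plate-pattern-corrected value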;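 also: 0% = DMSO wells with peroxide and 100% = DMSO wells without peroxide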
ARFGAP1 inh = inhibitors of rat ARFGAP1 GAP activity, primary screen, biochemical, fluorescence polarization, GDP tracer; ADP-ribosylation factor GTPase-activating protein 1 (Rattus norvegicus), Q62848; Arfgap1-stimulated ARF1 GTP hydrolysis, GDP FP detection; inhibition, % at 16.5 µM; 0.26% of 360,000 active; AID 651572, 2012;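 active = inhibition above a per-plate limit, mean inhibition of low control wells plus 3 SD, cut at about 25% in these data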;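 also: 0% = DMSO wells with enzyme and 100% = wells lacking Arfgap1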
Target sequence (Q62848 1-136 limits assumed): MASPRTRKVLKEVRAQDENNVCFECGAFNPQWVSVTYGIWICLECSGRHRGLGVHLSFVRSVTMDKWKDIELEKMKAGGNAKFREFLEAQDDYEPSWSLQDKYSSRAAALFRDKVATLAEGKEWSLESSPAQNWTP
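System: truncated rat Arfgap1 GAP domain / Benchmarks: high control wells lacking Arfgap1, low control full reaction with DMSO / Times: compound-enzyme preincubation 20 min, reaction 120 min, detection 60 min, 25 °C / Repeats: one replicate per compound / Also added: human ARF1(Δ1-17)-GTP substrate / Measured by: Tracer-displacement fluorescence polarization with EDTA stop, 620/688 nm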
Neddylation inh = inhibitors of cullin neddylation, primary screen, biochemical, TR-FRET, uHTS, NAE and Ubc12; NEDD8-conjugating enzyme Ubc12 (Homo sapiens) + NEDD8-activating enzyme E1 regulatory …; inhibition, % at 25 µM; 0.58% of 360,000 active; in the data active = inhibition above about 36%
ASAP1 GAP inh = inhibitors of human ASAP1 ArfGAP activity, primary screen, biochemical, fluorescence polarization | Arf-GAP with SH3 domain, ANK repeat and PH domain-containing protein 1 (Homo sapiens), … | ASAP1-stimulated ARF1 GTP hydrolysis, GDP FP detection | inhibition, % at 16.5 µM | 0.19% of 360,000 active; in the data active = inhibition above about 25%;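 also: 0% = vehicle with enzyme and substrate and 100% = no enzyme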
Target sequence (Q9ULH1 325-724 limits assumed): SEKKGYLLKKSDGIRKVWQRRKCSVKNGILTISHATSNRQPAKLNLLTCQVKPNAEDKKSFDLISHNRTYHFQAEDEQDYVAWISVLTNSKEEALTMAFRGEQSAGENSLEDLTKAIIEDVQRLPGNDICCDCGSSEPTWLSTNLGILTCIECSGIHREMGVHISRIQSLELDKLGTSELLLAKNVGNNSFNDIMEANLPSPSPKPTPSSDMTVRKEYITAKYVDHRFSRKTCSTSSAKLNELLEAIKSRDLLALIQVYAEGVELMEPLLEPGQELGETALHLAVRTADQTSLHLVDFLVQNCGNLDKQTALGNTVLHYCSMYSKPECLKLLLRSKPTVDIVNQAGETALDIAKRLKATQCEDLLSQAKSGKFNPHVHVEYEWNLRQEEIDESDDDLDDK
Starred values were filed as active, the others as inactive; / = no result shown. Most compounds without a hit are left out; they make up all but 1.6% or so of the library.

SMILES | Cardio protect | ARFGAP1 inh | Neddylation inh | ASAP1 GAP inh
Nc1ccc2c(S(=O)(=O)O)cccc2c1S(=O)(=O)O | 0 | 6 | 55* | -8
CN(C)S(=O)(=O)c1ccc2[nH]cc(/C=C/c3nc4ccccc4c(=O)n3-c3ccccc3)c2c1 | 66* | 11 | / | -4
O=c1c2ccccc2nc2n1CCCN2 | 5 | -15 | 52* | -3
O=C1COC(c2ccccc2O)=NN1CCCl | -3 | -3 | -6 | -12
Cc1ccc(NC2CNC(=O)NC2=O)cc1C (stereo not drawn) | 5 | 5 | -28 | 9
Cc1[nH]nc2c1C(c1cccc(C(F)(F)F)c1)N(Cc1ccccc1)C2=O (stereo not drawn) | / | -4 | / | 1
COc1ccc(-c2cc(C(=O)NCc3ccc(C(F)(F)F)cc3)[nH]n2)c(C)c1 | -4 | 4 | -17 | 6
COc1ccc(NC(=O)C2(C)CCN2Cc2ccc(OC)c3ccccc23)cc1OC (stereo not drawn) | -3 | -2 | -7 | -4
CCCCn1c(OC(=S)N(CC)CC)cc(C)nc1=S | -6 | / | 2 | /
CC(C)(C)c1ccc(C#C[C@@H]2C=C[C@H](O)[C@@H](COC(=O)Nc3ccccc3)O2)cc1 | / | 9 | / | -1
O=c1cc(CSc2ccc([N+](=O)[O-])cc2)nc2sccn12 | 72* | 14 | -54 | 8
O=C(NCCC1CCCCN1S(=O)(=O)c1ccccc1)C(=O)Nc1ccc(F)cc1 (stereo not drawn) | -6 | 13 | 3 | -5
Cc1cc(C)c(C(O)c2ncc(-c3cccc(F)c3)[nH]2)c(C)c1 (stereo not drawn) | 0 | -2 | 8 | -5
COc1ccc(C2CC(c3ccccc3)=NN2C(=O)CCCC(=O)O)cc1 (stereo not drawn) | 6 | -4 | 2 | 13
CCCNC(=O)COC(=O)c1cc(-c2ccc(OC)cc2)nc2ccccc12 | -12 | 17 | / | -2
C(=C\c1ccccc1)/CN1CCN(C(CCc2ccccc2)c2nnnn2C2CCCCC2)CC1 (stereo not drawn) | -8 | 9 | 0 | 9
COc1cc2nc(NCC3CCCO3)n3nc(-c4cccnc4)nc3c2cc1OC (stereo not drawn) | 91* | 0 | 16 | -7
O=C(NNc1c2ccccc2nc2ccccc12)c1cccc(O)c1 | 51* | 14 | -52 | -1
COC(=O)c1c(C)[nH]c(O)c1C=Nc1ccc(Oc2ccccc2)cc1 | 84* | 6 | 1 | 10
CC(C)OC(=O)/C(=C\c1ccc2c(c1)c1ccccc1n2C)NC(=O)c1ccccc1 | 10 | 10 | 38* | -18
C[C@@H]1CN([C@@H](C)CO)C(=O)CCCn2cc(nn2)CO[C@H]1CN(C)C(=O)Nc1ccccc1F | / | -11 | / | -16
Cc1ccccc1/C=N/NC(=O)Cn1cnc([N+](=O)[O-])n1 | 4 | 0 | -28 | 10
CCOC(=O)C1=C(CC)Nc2ccccc2N=C1NC(=O)c1ccc(S(=O)(=O)N(C)C)cc1 | 81* | 7 | 3 | 2
COc1ccc(C(C)=O)cc1COC(=O)Cc1n[nH]c(=O)c2ccccc12 | 72* | 0 | -2 | -9
COc1ccc(-c2cc(C(=O)OCC(=O)NC3CC3)c3ccccc3n2)cc1 | -9 | -7 | 56* | 4
SMILES | Cardio protect | ARFGAP1 inh | Neddylation inh | ASAP1 GAP inh
O=C(N/N=C/c1ccccn1)c1cccs1 | 56* | -6 | -8 | -5
O=C(CC1CCCC1)N[C@H](C(=O)N1CCC[C@H]1C(=O)NC1CCCC1)C1CCCCC1 | / | 10 | / | -1
Cc1ccc(C2NC(=O)c3n[nH]c(C(C)C)c32)cc1 (stereo not drawn) | / | 6 | / | 8
COC(=O)C[C@@H]1CC[C@H](NC(=O)CC2CC2)[C@@H](CO)O1 | / | -3 | -3 | -1
O=c1c2c(nc3c(-c4ccccc4)c[nH]n13)CCCC2 | 12 | -3 | 38* | 5
CN1CCN(c2ccccc2NC(=O)c2ccc(-c3ccc(Cl)c(Cl)c3)o2)CC1 | 41 | -12 | 38* | 3
CCCCn1nnnc1C(c1cc2ccccc2o1)N(CCC#N)Cc1ccccc1 (stereo not drawn) | / | 6 | 2 | -2
Oc1c(Cl)cc(Cl)cc1/C=N/Nc1ncc(Br)cn1 | 59* | 2 | -9 | 0
NC(=O)c1sc2cc(C(F)(F)F)cnc2c1-c1cccs1 | 6 | 1 | 28 | -9
CCOCc1c(C(=O)NC2=Nc3ccccc3NC(CC)=C2C(=O)OCC)oc2ccccc12 | 68* | -2 | 1 | -2
Cc1ccc(C)c(S(=O)(=O)N2CCCC2CNC(=O)C(=O)NCCc2ccccc2)c1 (stereo not drawn) | 32 | -6 | 1 | 9
Nc1cc2[nH]c(=O)c3ccccc3c2cc1Br | 62* | -1 | 38 | 3
CC(C)C[C@H]1COc2ccc(Cl)cc2S(=O)(=O)N1 | / | 5 | / | -11
CN(C)CCNC(=O)COc1ccc(Cl)cc1Cl | 2 | -8 | 0 | -9
COc1cc2nc(Nc3ccc(F)cc3)nc(N)c2cc1OC | 55* | -2 | 32 | 9
O=C(C(=O)N1CCC(Cc2ccccc2)CC1)c1ccccc1Br | / | 7 | -3 | 3
CCOC(=O)C(=CNc1ccc2c(c1)nnn2-c1ccc(Cl)cc1)C(=O)OCC | -1 | 7 | 44* | 3
COc1ccc(OC)c(/C=N/Nc2nncn2/N=C/c2cc(OC)ccc2OC)c1 | 81* | 18 | 22 | 10
COc1ccc2c(c1)c(=O)oc1cc(OCC(=O)N3CCC(C)CC3)ccc12 | -4 | / | / | /
C=CCN1CCc2c(cc(O)c(O)c2Br)[C@@H](c2ccccc2)C1 | 60* | -4 | -10 | 6
CCN=C1S/C(=C\c2ccc(-c3cccc(C(=O)O)c3)o2)C(=O)N1CC | -1 | / | 49* | /
O=C(N/N=C/c1cc(Br)cc(Br)c1O)c1cccc(S(=O)(=O)N2CCOCC2)c1 | 50* | 6 | -1 | 4
COc1ccc(-c2cc(-c3nnc(COC(=O)C4CC4)o3)c3ccccc3n2)cc1OC | 80* | 2 | / | 0
O=c1cc(CSc2n[nH]c(-c3ccncc3)n2)nc2sccn12 | 0 | 9 | 0 | -11
COc1ccc(CN(C)C(=O)[C@@H](Cc2ccccc2)NC(=O)[C@H]2O[C@@H](n3ccc(N)nc3=O)[C@H](O)[C@@H]2O)cc1OC | / | -8 | / | 7
Cc1nc2ccccc2c(=O)n1/N=C/c1ccc(N(C)C)cc1 | 4 | 3 | -6 | 4
CCOC(=O)C(=CNc1cc(C)nn1-c1ccc(C)cc1)C(=O)OCC | 10 | 3 | 9 | -3
COc1ccc(CN(C)C(=O)C(Cc2ccccc2)NC(=O)c2ccccc2)cc1F (stereo not drawn) | 50* | -5 | 10 | -13
